Data set [1] is described as follows: Safety: adverse events, hypoglycemia. To be noted: for patients with hypoglycemia (adverse event): generally mild or occasionally moderate, safety population; for number of subjects administered glucose for the treatment of hypoglycemia: intravenous glucose (20%) at investigator's discretion when blood glucose <60 mg/dL or symptoms. The class given is in vivo, patients with type 1 diabetes.

Data set [2] is classed as in vivo, patients with type 1 diabetes. Conditions: s.c., arithmetic mean; n = 21 (lispro), n = 16 (RHI); serum insulin RIA.
For data set [3], the system named is blood glucose. Put plainly: Postprandial glycemic response to a standardized liquid test meal. The class given is in vivo, patients with type 1 diabetes. Conditions: first 4 h after study drug administration. An outline of the steps: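 Single-blind crossover in adults with type 1 diabetes. Prandial insulin was withheld >8 h and basal insulin >12 h, and blood glucose was clamped to 100–120 mg/dL with IV glucose or insulin. After a 30-min baseline, staff gave an individually optimized SC abdominal insulin dose with or without hyaluronidase, then a liquid meal.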

The values below come from PMC3041204 (Diabetes Care, 2011).

As to insulin lispro, in data set [1], the “patients with hypoglycemia (adverse event)” value is recorded as 13 of 22 and the “number of subjects administered glucose for the treatment of hypoglycemia” value is 6 of 21. Besides, in data set [2], the “fraction of insulin exposure >2 h after injection” value amounted to 22% and the “fraction of total insulin exposure within the first hour following injection” value came to 39%. The “total hyperglycemic excursions (area under the curve >140 mg/dL)” value in data set [3] was 526 min ⋅ mg^−1 ⋅ mL^−1.
For the substance regular human insulin [RHI], in data set [1], the “patients with hypoglycemia (adverse event)” value is listed as 16 of 21 and the “number of subjects administered glucose for the treatment of hypoglycemia” value is reported as 12 of 21. The “patients with mild injection-site erythema” value in data set [1] (in vivo) is reported as “two”. Besides, the “total hyperglycemic excursions (area under the curve >140 mg/dL)” value in data set [3] is recorded as 1,238 min ⋅ mg^−1 ⋅ mL^−1.
